# Target: T1, Vascular endothelial growth factor receptor 2 (Homo sapiens, UniProt P35968)
# Experiment: Inhibition of human recombinant His-tagged VEGFR2 assessed as […] absorption at 10 uM by ELISA assay in presence of 20 uM ATP
# Conditions: not given
# Summary of the method: (§1)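 Human N-terminal His6-tagged recombinant VEGFR2 kinase domain (aa790-end), 100 ng per well, with 20 μM ATP and 1.5 μM substrate peptide (final), in streptavidin-coated wells. Kinase buffer contains up to 1% DMSO. Read-out is ELISA absorbance at 450 nm. Each run includes blank, control, DMSO control and standard. Value is average percent inhibition at the stated final compound concentration, replicates assayed on separate days.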
# T1 sequence (P35968 whole entry): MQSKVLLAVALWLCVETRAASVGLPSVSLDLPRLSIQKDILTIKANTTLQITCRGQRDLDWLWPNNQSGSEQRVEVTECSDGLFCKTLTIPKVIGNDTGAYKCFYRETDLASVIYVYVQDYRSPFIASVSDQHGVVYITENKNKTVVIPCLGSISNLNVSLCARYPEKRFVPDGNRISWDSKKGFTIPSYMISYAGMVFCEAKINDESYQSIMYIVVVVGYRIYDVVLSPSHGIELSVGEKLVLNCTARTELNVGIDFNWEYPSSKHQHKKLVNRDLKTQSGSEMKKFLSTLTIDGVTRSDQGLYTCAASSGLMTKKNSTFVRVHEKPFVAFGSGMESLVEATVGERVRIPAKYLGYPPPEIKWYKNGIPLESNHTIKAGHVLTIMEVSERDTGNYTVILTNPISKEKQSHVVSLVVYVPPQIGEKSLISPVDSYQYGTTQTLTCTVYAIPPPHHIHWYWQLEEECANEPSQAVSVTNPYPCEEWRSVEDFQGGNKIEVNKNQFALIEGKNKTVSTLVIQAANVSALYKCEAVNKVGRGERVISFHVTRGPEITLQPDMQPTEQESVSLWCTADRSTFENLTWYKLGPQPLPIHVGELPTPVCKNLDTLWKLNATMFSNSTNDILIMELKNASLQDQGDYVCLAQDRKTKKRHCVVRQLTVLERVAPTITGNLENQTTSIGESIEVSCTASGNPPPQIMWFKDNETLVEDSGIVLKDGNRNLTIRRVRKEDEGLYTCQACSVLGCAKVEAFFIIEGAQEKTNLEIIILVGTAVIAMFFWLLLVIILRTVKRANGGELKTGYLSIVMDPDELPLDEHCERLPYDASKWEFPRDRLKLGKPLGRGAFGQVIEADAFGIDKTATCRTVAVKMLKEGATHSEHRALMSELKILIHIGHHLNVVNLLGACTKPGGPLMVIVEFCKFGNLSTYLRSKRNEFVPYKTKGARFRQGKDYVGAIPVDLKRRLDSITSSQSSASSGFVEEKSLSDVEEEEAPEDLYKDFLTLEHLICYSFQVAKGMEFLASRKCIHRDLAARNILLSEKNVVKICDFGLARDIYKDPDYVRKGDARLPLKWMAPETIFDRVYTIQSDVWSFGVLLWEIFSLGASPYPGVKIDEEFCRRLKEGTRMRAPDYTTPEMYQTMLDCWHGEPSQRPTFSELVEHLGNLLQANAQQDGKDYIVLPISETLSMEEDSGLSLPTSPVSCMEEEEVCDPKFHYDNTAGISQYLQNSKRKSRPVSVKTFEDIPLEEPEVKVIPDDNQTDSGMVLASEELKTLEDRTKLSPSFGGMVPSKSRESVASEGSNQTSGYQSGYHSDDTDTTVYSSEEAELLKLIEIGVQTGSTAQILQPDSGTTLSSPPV
row,Compound,inhibition
1,COc1cc2ncnc(Nc3ccc(Cl)cc3)c2cc1OC,4%
2,COc1cc2ncnc(Nc3ccc(F)c(F)c3)c2cc1OC,5%
3,COc1cc2ncnc(Nc3ccc(F)cc3)c2cc1OC,6%
4,COc1cc2ncnc(NC3CCCCC3)c2cc1OC,17%
5,COc1cc2ncnc(Nc3ccc(C)c(F)c3)c2cc1OC,66%
6,COc1cc2ncnc(NC(C)C)c2cc1OC,13%
7,COc1cc2ncnc(OC(C)C)c2cc1OC,2%
8,COc1cc2ncnc(Nc3ccccc3)c2cc1OC,19%
9,COc1cc2ncnc(Nc3ccc(C)c(Cl)c3)c2cc1OC,9%
10,CCOc1ncnc2cc(OC)c(OC)cc12,0%

# Target: T1, Vascular endothelial growth factor receptor 2
# Conditions: 25 uM
row,Compound,inhibition
1,COc1ccc(-c2cnc3c(-c4ccsc4)cnn3c2)cc1,46%

# Target: T1, Vascular endothelial growth factor receptor 2
# Experiment: Inhibition of human recombinant His-tagged VEGFR2 assessed as […] absorption by ELISA assay in presence of 20 uM ATP
# Conditions: not given
row,Compound,IC50
1,Cc1cc(F)c(Nc2ncnc3cc(OCc4ccccc4)ccc23)cc1O,2 nM

# Target: T1, Vascular endothelial growth factor receptor 2
# Experiment: Inhibition of human recombinant His-tagged VEGFR2 assessed as […] absorption at 20 uM by ELISA assay in presence of 20 uM ATP
# Conditions: not given
# Summary of the method: as §1
row,Compound,inhibition
1,Cc1cc(F)c(Nc2ncnc3cc(OCc4ccccc4)ccc23)cc1O,37%
